According to the RNAGym collection of RNA variant scans (doi:10.1038/s41586-018-0170-7):

B1: tRNA (parent)
chain: GUUCCGUUGGCGUAAUGGUAACGCGUCUCCCUCCUAAGGAGAAGACUGCGGGUUCGAGUCCCGUACGGAACG

Variants of: B1
Assay: yeast fitness, log relative to wild type (ln ratio); higher = fitter; tRNA-Arg(CCU), competitive growth, 37 C, 1 M NaCl
In short: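 Genotype fitness is expressed as the natural log of its generations over those of the wild type. Each pool of the tRNA-Arg(CCU) variant library, carried on a HIS3 centromeric plasmid in BY4742 lacking the chromosomal gene, came from one of two independent transformations and grew 4 generations in SC-HIS at 30 °C before ~6.5 generations (~26.5 h) in SC-HIS 1M NaCl at 37 °C. Generation numbers used OD-scaled log2 output/input frequencies from 125 bp paired-end Illumina sequencing, combined across replicates by inverse-variance weighting.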

Variant	yeast fitness (ln)
U2G C27U A43C C46U C66U A70G	-0.161
G1A U2G G6U C46U C66U A70G	-0.238
G1A U2G G6U C27U A43C C46U C66U C71U	-0.526
G1A U2G G6U C27U C46U A69G C71U	-0.26
U2C G6U A43C C66U C71U	-0.349
G1A U2G G6U C27U A43C C66U A70G C71U	-0.346
G1A G6U C27U C46U C66A	-0.32
G1A U2C G6U A43C C66A A69G A70G C71U	-0.0437
G6A C46U C66A A69G A70G	-0.148
G1A G6A C46U C66A A70U	-0.134
U2C G6A C27U C46U C66A A69G A70G C71U	-0.188
G1A C46U A69G A70G	-0.127
U2G G6U A43C A69G A70G C71U	-0.28
G1A U2G A69G A70U C71U	-0.0282
U2G C27U A43C C46U C66A A69G A70G C71U	-0.183
G6U C27U A43C C66U A70G C71U	-0.352
U2G G6A C27U A43C C46U A70U	-0.119
U2G G6A C46U C71U	-0.149
U2G G6A C46U C66U A69G A70G	-0.442
G1A U2C G6U C66A A70G C71U	-0.0113
C27U C66U A69G A70U	-0.143

Variant	yeast fitness (ln)
U2G G6A C27U C66U	-0.0928
G1A U2G C27U C46U A70U	-0.293
C27U C46U A69G A70G	-0.0578
G1A U2C C27U A43C C46U C66U A70G	-0.0953
G6A C46U C66U A69G A70U	-0.202
C46U C71U	-0.00784
G1A U2G G6U C46U A70U C71U	-0.511
G1A U2C C27U A43C C46U C66U A69G A70U C71U	-0.464
U2G G6U A43C A70G	-0.173
U2G G6U A43C A70U	-0.151
G1A U2G G6A C27U A43C C46U C66A A70U	-0.219
G6A C46U A69G A70U C71U	-0.218
U2G G6U C46U C66U	-0.131
U2C G6A C46U C71U	-0.0887
G6U C27U C46U C66U A69G A70U	-0.308
G1A C27U A43C C46U C66A A69G A70U C71U	-0.415
G1A U2C G6U A43C C46U A70U C71U	-0.144
G6A A43C C66U A69G A70G C71U	-0.261
U2C C27U C66U A70G C71U	-0.172
U2G G6U C66A A70G C71U	-0.249
U2G G6A C27U C46U C66U A69G A70G C71U	-0.216

Variant	yeast fitness (ln)
U2G G6U C27U A43C C46U C66U A69G A70U C71U	-0.507
G1A C27U A43C C66U A70G C71U	-0.32
G1A U2G C27U C46U C66A C71U	-0.0936
G1A G6A C27U A69G A70U	-0.353
G1A U2C G6U A43C C46U A70U	-0.0463
U2C G6A C27U A70G C71U	-0.282
G1A U2C G6U C27U C46U A69G A70G C71U	-0.272
U2C G6A C46U A70U	-0.0378
G6U C66A A69G C71U	-0.0488
G1A U2C C46U C66U A70U	-0.0818
U2G G6A C46U A69G	-0.183
U2C C46U C66U A69G C71U	-0.145
U2G G6A C46U C66A A69G A70U	-0.0517
G6A A43C C66U A69G A70U C71U	-0.295
G1A U2C G6U A43C A69G A70G C71U	-0.268
G1A U2G G6U A70U	-0.166
U2G G6U C27U A43C A69G A70G C71U	-0.35
G6U A70U	-0.0758
U2C C27U A43C C46U A69G A70U	-0.169
G1A U2G G6A A69G A70U C71U	-0.331
U2C A43C A69G A70U C71U	-0.32

Variant	yeast fitness (ln)
G6U C27U C66U A69G A70G	-0.306
U2C C27U A70U	-0.0757
U2C C27U A70G	-0.0415
G1A U2G C27U A43C A70U C71U	-0.167
G1A G6A A43C C66U A69G A70G C71U	-0.245
G1A U2G C27U C46U C66U A70G C71U	-0.218
G6A C27U A43C C46U C66U A70U C71U	-0.435
G1A C27U C66A	-0.123
U2G C46U C66A A69G A70G	-0.0404
G1A C27U A43C C66A C71U	-0.277
G1A U2G G6U A43C C46U A69G A70U	-0.354
G1A G6A C27U C46U A69G C71U	-0.238
G1A U2C C27U A70G	-0.0624
U2G G6U C46U C66U A69G C71U	-0.252
G6U C27U C46U A70U C71U	-0.214
G1A G6A C66A A70U C71U	-0.163
G1A U2G C27U A43C C46U A69G C71U	-0.239
G1A U2C G6A C27U C46U C66U A69G A70G	-0.364
G1A U2G G6U C27U C46U A69G A70U	-0.314
U2G C27U A43C C66A A69G A70G C71U	-0.305
G1A G6U C27U A43C C46U C66U A70U	-0.368
